Bioassay records deposited in PubChem by SRMLSC.
HCT116 PTEN-null: PTEN-deleted cell growth suppression | viability, % at 10 µM | AID 827 | HCT116 PTEN-null viability, CellTiter-Glo, 60 h; active compounds read low | 1.2% of 140,000 active;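 active = viability at or below a set limit, 4 SD under the median of all tested compounds, cut at about 3.7% in these data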;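 note: PTEN knockout HCT116 line with beta catenin targeted HCT116 as companion control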
Fibroblast inh: blocks proliferation of human lung fibroblasts; 1.1% of 85,000 active; AID 719; LL 47 human lung fibroblast viability, ATP luminescence; active compounds read low; viability, % at 10 µM;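 active = viability at or below 50% in the single dose screen; inactive = viability above 50%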;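 note: compound exposure lasted 72 h before the ATP readout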
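Benchmarks: Cell-only wells, no compound | Test system: LL 47 human lung fibroblasts, passage 12 or lower | Input: 1,150 cells/well | Measured by: CellTiter-Glo luminescence measuring cellular ATP | Medium: IMEM, 15% FBS supplement | Schedule: Overnight attachment after seeding, then 72 h compound exposure at 37 °C | Doses: Compound addition at 0.1% DMSO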
bCat KO growth: beta-catenin-lacking colon tumor cell growth suppression; AID 818; 1.5% of 140,000 active; viability, % at 10 µM; HCT116 beta-catenin knockout viability, CellTiter-Glo, 60 h; active compounds read low;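 active = viability at or under a set limit, the compound median less 4 SD, cut at about 6% in these data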
HUVEC prolif 384: human endothelial cell proliferation inhibition | HUVEC proliferation, CellTiter-Glo luminescence, 72 h; active compounds read low | viability, % at 10 µM (by protocol) | 1.1% of 86,000 active | AID 648;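 active = viability at or below 30%; inactive = viability above 30%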
H69AR inhibit: growth inhibitors of human H69AR lung tumor cells. H69AR lung tumor viability, ATP luminescence, 72 h; active compounds read low. viability, % at 10 µM. 6% of 85,000 active. AID 598;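 active = viability at or below 40%; inactive = viability above 40%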;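 note: multidrug resistant small cell line overexpressing MRP-1 efflux transporter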
Each line names hits and unclear results; the compound was inactive in the other large screens. Shown is part of a subset that was picked to be rich in hits.

OCCNCc1cc(Br)ccc1OCc1ccc(Cl)cc1	none (no result: Fibroblast inh, HUVEC prolif 384, H69AR inhibit)
COc1ccccc1CNC(=O)c1cccc(-c2ccc(C)c3ccccc23)n1	none (no result: Fibroblast inh, HUVEC prolif 384, H69AR inhibit)
CCOC(=O)c1c2c(n(C)c1COC)C(=O)C(=O)c1ccc(Br)cc1-2	Fibroblast inh 2.2, HUVEC prolif 384 2.1, H69AR inhibit 1.5 (no result: HCT116 PTEN-null, bCat KO growth)
Cc1c2ccccc2nc2c(F)c(NCCO)c(F)c(F)c12	none (no result: Fibroblast inh, HUVEC prolif 384, H69AR inhibit)
COc1cc(NC(=O)c2cccs2)c(C(=O)OCC(=O)NCc2ccccc2)cc1OC	HUVEC prolif 384 19, H69AR inhibit 6.7
Nc1nc(SCC(=O)NCCCO)nc2sc3c(c12)CCC3	none
COc1ccc(CCC(=O)Nc2cc(Cl)ccc2OC)cc1	H69AR inhibit 24
COc1ccc(N2C(=O)CC(NCc3cccc(F)c3)C2=O)cc1 (stereo not drawn)	none (no result: HCT116 PTEN-null, bCat KO growth)
CCN1CCN(C(=S)Nc2cccc([N+](=O)[O-])c2)CC1	none (no result: Fibroblast inh, HUVEC prolif 384, H69AR inhibit)
c1ccc2[nH]c(-c3ccnc4ccccc34)nc2c1	none
COC(=O)C1=C(C(=O)OC)SC(=C2C(=S)C(C)(C)N(C(=O)C(C)C)c3ccccc32)S1	none
O=C(NNC(=O)c1ccc(SCC2CCCO2)c([N+](=O)[O-])c1)c1ccc(Cl)c([N+](=O)[O-])c1 (stereo not drawn)	H69AR inhibit 6.1
O=C(c1ccc(Cl)cc1)c1c[nH]c(C(=O)C(Cl)(Cl)Cl)c1	HCT116 PTEN-null 2.5, Fibroblast inh 44.1, bCat KO growth 1.8, H69AR inhibit 2.4
Cc1nn(-c2ccccc2)c(OC(=O)c2cccs2)c1S(=O)(=O)c1ccccc1	none (no result: Fibroblast inh, HUVEC prolif 384, H69AR inhibit)
Cc1cccc(-n2c(N)c(C(=O)NCCN3CCOCC3)c3nc4ccccc4nc32)c1	H69AR inhibit 32.4
Cc1ccc(S(=O)(=O)Nc2cccc3ncccc23)s1	HCT116 PTEN-null 1.5, bCat KO growth 1.5 (no result: Fibroblast inh, HUVEC prolif 384, H69AR inhibit)
COc1cc(C(=O)N2CCN(c3ccc(C)cc3C)CC2)cc(OC)c1OC	H69AR inhibit 19
Cc1ccc(Cn2c(=O)c3ccccc3n3c(SCC(=O)N4CCCCC4C)nnc23)cc1 (stereo not drawn)	none (no result: HCT116 PTEN-null, bCat KO growth)
COc1ccccc1-c1cc(C(=O)Nc2cc(C)nn2-c2ccccc2)no1	H69AR inhibit 27.1
O=C1CN(C(=O)COC(=O)/C=C/c2ccc(OC(F)F)cc2)c2ccccc2N1	none (no result: Fibroblast inh, HUVEC prolif 384, H69AR inhibit)
CN(C)c1ccc(-c2nnn(CC(=O)N3c4ccccc4CCc4ccccc43)n2)cc1	H69AR inhibit 39
COc1ccccc1-c1cc(-c2ccccc2)nc(SC(C(N)=O)c2ccccc2)c1C#N (stereo not drawn)	HCT116 PTEN-null 3.5 (no result: Fibroblast inh, HUVEC prolif 384, H69AR inhibit)
COc1ccc(-c2nnc3n2N=C(C)CS3)cc1	none
O=C1c2ccccc2-c2onc3ccc(Oc4ccccc4)c1c23	HCT116 PTEN-null 1.5, Fibroblast inh 2.8, bCat KO growth 1.9, HUVEC prolif 384 4.4, H69AR inhibit 2.1
N#CC(C#N)=C1C=CC=CN1/C(=C\c1ccco1)C(=O)c1ccc(-c2ccccc2)cc1	HCT116 PTEN-null 1.5, bCat KO growth 1.7 (no result: Fibroblast inh, HUVEC prolif 384, H69AR inhibit)
O=C(N/N=C\c1c(O)ccc2ccccc12)c1ccc(Cn2cccn2)o1	bCat KO growth 5.6 (no result: Fibroblast inh, HUVEC prolif 384, H69AR inhibit)
CC(NC(=O)CSc1nc2c(c(C(F)(F)F)n1)CCc1ccccc1-2)c1ccccc1 (stereo not drawn)	none
Cc1ccccc1OCc1nc2ccccc2c(=O)n1/N=C/c1cn[nH]c1-c1ccccc1	none (no result: Fibroblast inh, HUVEC prolif 384, H69AR inhibit)
FC(F)(F)c1nnc2ccc(N3CCOCC3)nn12	none
CCCCC(=O)Nc1ccc(Cl)cn1	none
CC#CC[N+](C)(C)CCCCCCCCCCCC	HCT116 PTEN-null 0.6, bCat KO growth 0.8 (no result: Fibroblast inh, HUVEC prolif 384, H69AR inhibit)
COc1cccc(C(=O)NC(=S)Nc2ccc(Cl)c(C(=O)O)c2)c1	none (no result: Fibroblast inh, HUVEC prolif 384, H69AR inhibit)
COc1cccc(-c2ccc(C#N)c(OC(=O)c3ccc(Cl)cc3)n2)c1	H69AR inhibit 8.9
CN(C)/C=C(\C=N\OCc1ccc(Cl)cc1Cl)C(=O)Nc1ccc(Cl)c(Cl)c1	none (no result: Fibroblast inh, HUVEC prolif 384, H69AR inhibit)
CCOC(=O)C1=C(c2ccccc2)N2CCS(=O)(=O)N=C2S1	none
COc1cc(NC(=O)c2cc(-c3cccc(O)c3)on2)cc(OC)c1OC	H69AR inhibit 28
O=C1CCCC2=C1C1(O)C(=O)c3ccccc3C1(O)O2 (stereo not drawn)	none
COc1ccc(OC(=O)c2cccc([N+](=O)[O-])c2)c(C(=O)/C=C/c2cccs2)c1	H69AR inhibit 3.4
Cc1oc(-c2ccccc2F)nc1CN1CCC(C(=O)NC2CCCCCCC2)CC1	none
COc1cccc(C(=O)CSc2nnc(-c3cc(OC)cc(OC)c3)o2)c1	HUVEC prolif 384 24, H69AR inhibit 8.7
COc1ccc(CNc2ccc3c(c2)ncn3-c2ccccc2OC)cc1	none
O=C(CN1C(=O)S/C(=C/c2ccncc2)C1=O)N1CCOCC1	none (no result: Fibroblast inh, HUVEC prolif 384, H69AR inhibit)
O=C(Oc1cccc2cccnc12)c1cccc(N2C(=O)C3C4CCC(C4)C3C2=O)c1 (stereo not drawn)	HCT116 PTEN-null 2.1, bCat KO growth 4.5 (no result: Fibroblast inh, HUVEC prolif 384, H69AR inhibit)
